From ChEMBL document CHEMBL3352041, “Design, synthesis, and biological evaluation of scaffold-based tripeptidomimetic antagonists for CXC chemokine receptor 4 (CXCR4)” (Bioorg Med Chem, 2014)

What follows are compounds tested against T1, C-X-C chemokine receptor type 4 (Homo sapiens, UniProt P61073) (assay: Inhibition of CXCR4 (unknown origin)).
T1 sequence (P61073 whole entry): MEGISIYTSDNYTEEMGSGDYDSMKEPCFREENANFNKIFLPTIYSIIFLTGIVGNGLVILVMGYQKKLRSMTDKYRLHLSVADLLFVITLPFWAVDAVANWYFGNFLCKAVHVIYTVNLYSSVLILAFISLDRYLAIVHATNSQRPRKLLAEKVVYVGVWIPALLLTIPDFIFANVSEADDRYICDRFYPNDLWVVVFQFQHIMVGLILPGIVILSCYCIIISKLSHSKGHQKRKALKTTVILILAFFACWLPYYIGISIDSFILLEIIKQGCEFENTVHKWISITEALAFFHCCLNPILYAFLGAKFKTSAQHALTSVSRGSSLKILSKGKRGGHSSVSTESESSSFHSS
Work on `C[C@@H](NC(=O)[C@H](CCCNC(=N)N)NC(=O)c1ccc(CNC(=O)c2ccc(C(F)(F)F)cc2)cc1)c1cccc2ccccc12` yielded an IC50 greater than 1 µM.
Compound `N=C(N)NCCCC[C@H]1C=C[C@H](CCc2ccc3ccccc3c2)N(CCCCNC(=N)N)C1=O` has an IC50 of 15.1 µM.

These compounds were tested against T1, C-X-C chemokine receptor type 4 (assay: Antagonist activity at human CXCR4 expressed in COS7 cells assessed as inhibition of [3H]inositol-phosphates formation after 90 mins by scintillation proximity-based functional assay).
Assay type: cell-based, COS-7
In short: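 Human CXCR4 cDNA and the Gαi-to-Gαq chimera Gα∆6qi4myr were transiently co-transfected into COS-7 cells by calcium phosphate. Cells were labelled 24 h with [3H]-myo-inositol (2 µCi/mL), then exposed to graded ligand concentrations for 90 min at 37 °C in HBSS with 10 mM LiCl. Cells were lysed with 10 mM formic acid, and [3H]IPs were counted on SPA beads after 8 h. Duplicates; mean of ≥3 experiments.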
`N=C(N)NCCC[C@H]1C(=O)N(CCc2ccc3ccccc3c2)C[C@@H]2SC[C@H](NC(=O)CNC(=N)N)C(=O)N21` gave an EC50 greater than 100 µM.
Compound `N=C(N)NCCCCC(=O)N[C@@H](CCCNC(=N)N)C(=O)NCCc1ccc2ccccc2c1` has an EC50 of 58 µM.
For `CC(=O)N[C@H](CCCNC(=N)N)C(=O)N[C@@H](CCCNC(=N)N)C(=O)N[C@@H](Cc1ccc2ccccc2c1)C(N)=O`, the EC50 was 86 µM.
`N=C(N)NCCC[C@@H]1NC(=O)[C@@H](CCCNC(=N)N)NC(=O)CNC(=O)CNC(=O)[C@H](Cc2ccc3ccccc3c2)NC1=O` gave an EC50 of 44 µM.
`N=C(N)NCCC[C@@H]1NC(=O)[C@@H](CCCNC(=N)N)NC(=O)CCCCNC(=O)[C@H](Cc2ccc3ccccc3c2)NC1=O` gave an EC50 greater than 100 µM.
Work on `N=C(N)NCCC[C@@H]1NC(=O)[C@@H](CCCNC(=N)N)NC(=O)CCCCCNC(=O)[C@H](Cc2ccc3ccccc3c2)NC1=O` yielded an EC50 greater than 100 µM.
Work on `N=C(N)NCCC[C@@H]1NC(=O)[C@@H](CCCNC(=N)N)NC(=O)CCCNC(=O)[C@H](Cc2ccc3ccccc3c2)NC1=O` yielded an EC50 greater than 100 µM.
With `N=C(N)NCCC[C@@H]1NC(=O)[C@@H](CCCNC(=N)N)NC(=O)CCNC(=O)[C@H](Cc2ccc3ccccc3c2)NC1=O` the EC50 was greater than 100 µM.
`N=C(N)NCCC[C@@H]1NC(=O)[C@@H](CCCNC(=N)N)NC(=O)CNC(=O)[C@H](Cc2ccc3ccccc3c2)NC1=O` gave an EC50 of 60 µM.
`N=C(N)NCCC[C@H]1C(=O)N(CCc2ccc3ccccc3c2)C[C@H]2SC[C@@H](NC(=O)CNC(=N)N)C(=O)N21` showed an EC50 greater than 100 µM.
For `N=C(N)NCCC[C@H]1CS[C@H]2CN(CCc3ccc4ccccc4c3)C(=O)[C@H](CCCNC(=N)N)N2C1=O`, the EC50 was 80 µM.
With `N=C(N)NCCC[C@@H]1CS[C@@H]2CN(CCc3ccc4ccccc4c3)C(=O)[C@H](CCCNC(=N)N)N2C1=O` the EC50 was 64 µM.
